Results published in paper PMC5901702 (Journal of biomolecular screening, 2012).
Values belong to the compound of their own block, whether it stands above or below them.

What was measured:
rat IDE [1] = molecular target: T1, rat IDE (Rattus norvegicus, UniProt P35559); assay type: biochemical; conditions: 100 µM compound; a-factor–based substrate 50 µM; 0.1 M KPi pH 7.6; relative to DMSO-treated control = 100%
T1 sequence (P35559 1-1019): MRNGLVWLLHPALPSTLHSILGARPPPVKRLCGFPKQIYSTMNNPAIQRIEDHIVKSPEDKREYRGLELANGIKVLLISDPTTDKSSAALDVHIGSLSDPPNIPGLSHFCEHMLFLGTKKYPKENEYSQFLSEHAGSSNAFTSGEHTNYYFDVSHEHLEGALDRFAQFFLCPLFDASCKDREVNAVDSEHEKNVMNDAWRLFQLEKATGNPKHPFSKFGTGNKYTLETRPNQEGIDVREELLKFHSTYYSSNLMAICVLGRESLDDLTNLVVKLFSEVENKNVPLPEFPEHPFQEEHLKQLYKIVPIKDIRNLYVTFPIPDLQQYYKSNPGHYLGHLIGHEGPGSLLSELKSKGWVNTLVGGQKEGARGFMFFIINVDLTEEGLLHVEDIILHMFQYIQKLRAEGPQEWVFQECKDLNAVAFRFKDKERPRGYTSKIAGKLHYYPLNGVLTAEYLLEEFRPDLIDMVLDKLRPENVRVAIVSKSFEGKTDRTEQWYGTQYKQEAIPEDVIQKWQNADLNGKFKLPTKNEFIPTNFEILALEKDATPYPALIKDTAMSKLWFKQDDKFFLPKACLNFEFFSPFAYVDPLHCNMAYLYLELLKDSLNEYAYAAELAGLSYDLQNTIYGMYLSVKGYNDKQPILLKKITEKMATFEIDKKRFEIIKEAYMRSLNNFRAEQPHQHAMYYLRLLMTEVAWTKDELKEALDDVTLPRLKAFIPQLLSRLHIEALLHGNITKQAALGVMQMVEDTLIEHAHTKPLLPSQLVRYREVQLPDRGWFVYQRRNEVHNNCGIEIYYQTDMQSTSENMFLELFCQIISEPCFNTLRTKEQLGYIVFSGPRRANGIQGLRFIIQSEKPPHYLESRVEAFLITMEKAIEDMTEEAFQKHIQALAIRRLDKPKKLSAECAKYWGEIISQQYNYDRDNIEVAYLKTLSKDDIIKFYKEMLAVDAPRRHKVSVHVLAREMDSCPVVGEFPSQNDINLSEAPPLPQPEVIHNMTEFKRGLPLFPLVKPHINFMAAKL
In short: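 Then mixed 1:1 with substrate. Fluorescence was followed for 60 min, and rates were taken from the 15–30 min window. Activity was normalized by the trypsin/pronase approach.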

Ste23p = molecular target: T2, Ste23p (Saccharomyces cerevisiae, UniProt Q06010); test: Target specificity: Ste23p activity with a-factor–based peptide; assay type: biochemical, yeast; conditions: 100 µM compound; 30 °C; relative to DMSO control = 100%
T2 sequence (Q06010 1-1027): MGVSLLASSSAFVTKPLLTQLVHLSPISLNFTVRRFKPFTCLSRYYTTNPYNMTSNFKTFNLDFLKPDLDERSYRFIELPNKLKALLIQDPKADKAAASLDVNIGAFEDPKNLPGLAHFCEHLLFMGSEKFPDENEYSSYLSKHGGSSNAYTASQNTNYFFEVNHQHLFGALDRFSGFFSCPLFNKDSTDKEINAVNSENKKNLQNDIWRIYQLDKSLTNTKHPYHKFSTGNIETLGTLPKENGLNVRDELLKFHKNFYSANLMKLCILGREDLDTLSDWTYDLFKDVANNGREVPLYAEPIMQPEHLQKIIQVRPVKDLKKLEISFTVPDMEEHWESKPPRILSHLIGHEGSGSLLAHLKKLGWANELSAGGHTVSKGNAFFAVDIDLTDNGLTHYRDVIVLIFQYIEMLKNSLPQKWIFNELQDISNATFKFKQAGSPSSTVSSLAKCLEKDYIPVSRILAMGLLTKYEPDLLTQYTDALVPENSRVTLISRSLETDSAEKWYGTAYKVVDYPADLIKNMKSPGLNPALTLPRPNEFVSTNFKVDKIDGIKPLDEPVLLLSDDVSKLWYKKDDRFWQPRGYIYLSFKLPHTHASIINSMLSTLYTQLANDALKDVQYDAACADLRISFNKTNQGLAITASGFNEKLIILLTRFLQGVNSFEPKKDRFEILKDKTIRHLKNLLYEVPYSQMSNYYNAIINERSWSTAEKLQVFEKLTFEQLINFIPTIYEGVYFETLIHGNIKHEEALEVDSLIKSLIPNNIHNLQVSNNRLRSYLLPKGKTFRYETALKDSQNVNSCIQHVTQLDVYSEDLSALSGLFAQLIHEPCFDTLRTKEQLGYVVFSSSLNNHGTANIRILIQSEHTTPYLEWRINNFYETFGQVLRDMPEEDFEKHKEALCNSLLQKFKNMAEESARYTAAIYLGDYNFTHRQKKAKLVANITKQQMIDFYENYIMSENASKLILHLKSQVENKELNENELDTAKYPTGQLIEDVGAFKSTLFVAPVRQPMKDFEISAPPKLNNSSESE
In short: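 Single-dose specificity assay with a-factor–based fluorogenic peptide (50 µM) in 0.1 M KPi pH 7.6. Ste23p was used at 10 µg/mL and 30 °C; trypsin and pronase E at 0.5 µg/mL each under the 37 °C HTS conditions. Enzymes were preincubated 10 min with 100 µM compound. Triplicate rates were normalized by trypsin/pronase full digestion and given relative to DMSO control (100%).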

rat IDE [2] = molecular target: T1, rat IDE; test: Dose-response of rat IDE activation; assay type: biochemical; conditions: for dose-response profile: rat IDE activation, a-factor–based substrate
In short: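 Rat IDE (10 µg/mL) in 0.1 M KPi pH 7.6 was preincubated 10 min at 37 °C with activator (up to 1 mM), then mixed 1:1 with a-factor–based fluorogenic substrate (50 µM final). Fluorescence (320 ex) was read over 60 min and rate taken from the 15–30 min window. Baseline was subtracted and rates normalized to trypsin/pronase E full digestion. AC50 came from best-fit curves, or [Max]50 where the curve was not sigmoidal.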

rat IDE [3] = molecular target: T1, rat IDE; test: Kinetic analysis of rat IDE in presence of activator; assay type: biochemical; conditions: compound 100 µM; 0.1 M KPi pH 7.6; DMSO control 154.8 ± 12.26
[4] = test system: yeast y272 cotransformed with pWS192 and pWS496; test: Yeast toxicity assay; assay type: cell-based; conditions: for yeast saturation density relative to DMSO-treated control: 100 µM compound, 44 h at 30 °C; for yeast saturation density relative to DMSO-treated culture: lower concentrations of compounds
In short: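 Saturated starter culture of y272 carrying pWS192 (MFA1) and pWS496 (PGK-driven HA-tagged rat IDE) was diluted 1:2000 into SC-UW and treated with DMSO or compound (100 µM, or lower empirically chosen doses), in triplicate. Cultures were grown 44 h at 30 °C, or 72 h where needed.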

rat IDE [5] = molecular target: T1, rat IDE; test: a-Factor production bioassay; assay type: cell-based; conditions: 72 h, relative to DMSO-treated control

Structure (SMILES): O=S(=O)(O)CCCc1cccc2ccccc12 [Compound 1]
% Activity IDE (rat IDE [1]): 195.4 ± 12.2% | % Activity Ste23p (Ste23p): 112.0 ± 5.4% | Saturation of activation (rat IDE [2]; highest concentration tested 1 mM): not achieved | dose-response profile (rat IDE [2]): classic sigmoidal dose-responses | Vmax (rat IDE [3]): 194.1 ± 5.85 nmol/min/mg | yeast saturation density relative to DMSO-treated control [4]: > 90%

% Activity IDE (rat IDE [1]): 170.3 ± 16.0% | % Activity Ste23p (Ste23p): 117.2 ± 2.8% | dose-response profile (rat IDE [2]): classic sigmoidal dose-responses | Vmax (rat IDE [3]): 164.2 ± 6.4 nmol/min/mg | IDE-mediated a-factor production in vivo (rat IDE [5]; 100 µM compound): reduced the yield of a-factor produced
Structure (SMILES): Cn1ncc2c(NCCc3ccccc3)nc(Cl)nc21 [Compound 2]

Structure (SMILES): O=S(=O)(O)c1cc(O)c2c(O)c(N=Nc3cccc4ccccc34)c(S(=O)(=O)O)cc2c1 [Compound 3]
% Activity IDE (rat IDE [1]): 356.0 ± 16.0% | % Activity Ste23p (Ste23p): 90.4 ± 0.6% | dose-response profile (rat IDE [2]): inverted bell-shaped activation curve | yeast saturation density relative to DMSO-treated control [4]: > 90% | IDE-mediated a-factor production in vivo (rat IDE [5]; 100 µM compound): enhanced a-factor production in vivo

Structure (SMILES): Nc1nc(SCc2ccccc2Cl)cc(C(=O)O)n1 [Compound 5]
% Activity IDE (rat IDE [1]): 263.5 ± 1.0% | % Activity Ste23p (Ste23p): 103.4 ± 1.6% | dose-response profile (rat IDE [2]): inverted bell-shaped activation curve | Vmax (rat IDE [3]): 127.8 ± 10.41 nmol/min/mg | yeast saturation density relative to DMSO-treated culture ([4]; 44 h): > 90% | IDE-mediated a-factor production in vivo (rat IDE [5]; 12.5 µM compound): enhanced a-factor production in vivo

Structure (SMILES): O=C(CCN1CC2CCC(CC2)C1)c1cccs1 [Compound 6]
% Activity IDE (rat IDE [1]): 230.7 ± 13.5% | % Activity Ste23p (Ste23p): 82 ± 0.3% | dose-response profile (rat IDE [2]): classic sigmoidal dose-responses | Vmax (rat IDE [3]): 176.3 ± 7.35 nmol/min/mg | yeast saturation density relative to DMSO-treated control [4]: completely inhibited growth | yeast saturation density relative to DMSO-treated culture ([4]; 44 h): > 90% | IDE-mediated a-factor production in vivo (rat IDE [5]; 50 µM compound): enhanced a-factor production in vivo

Structure (SMILES): O=C(O)c1ccc(Oc2nc3ccccc3s2)cc1 [Compound 7]
% Activity IDE (rat IDE [1]): 186.6 ± 7.4% | % Activity Ste23p (Ste23p): 102.1 ± 1.7% | dose-response profile (rat IDE [2]): classic sigmoidal dose-responses | Vmax (rat IDE [3]): 194.1 ± 13.81 nmol/min/mg | yeast culture density relative to DMSO-treated culture ([4]; incubation extended to 72 h): > 85% | saturated growth of treated yeast cultures ([4]; lowest concentration evaluated 12.5 µM, 44 h): did not achieve saturated growth | IDE-mediated a-factor production in vivo (rat IDE [5]; 100 µM compound): reduced the yield of a-factor produced

Structure (SMILES): O=[N+]([O-])/C=C/c1cc2ccccc2[nH]1 [Compound 8]
% Activity IDE (rat IDE [1]): 195.0 ± 14.0% | % Activity Ste23p (Ste23p): 80.1 ± 6.0% | dose-response profile (rat IDE [2]): inverted bell-shaped activation curve | Vmax (rat IDE [3]): 185.0 ± 9.73 nmol/min/mg | yeast saturation density relative to DMSO-treated control [4]: completely inhibited growth | yeast saturation density relative to DMSO-treated culture ([4]; 44 h): > 90% | IDE-mediated a-factor production in vivo (rat IDE [5]; 25 µM compound): enhanced a-factor production in vivo
